Experimental data as given in ChEMBL document CHEMBL3351295, “Rational design, synthesis and evaluation of chromone-indole and chromone-pyrazole based conjugates: identification of a lead for anti-inflammatory drug” (Eur J Med Chem, 2014).
Activity calls are given as the source filed them. No cut-off for these calls is given here.

Key:
[1] = target: T1, Prostaglandin G/H synthase 2 (Homo sapiens) (UniProt P35354)
T1 sequence (whole entry): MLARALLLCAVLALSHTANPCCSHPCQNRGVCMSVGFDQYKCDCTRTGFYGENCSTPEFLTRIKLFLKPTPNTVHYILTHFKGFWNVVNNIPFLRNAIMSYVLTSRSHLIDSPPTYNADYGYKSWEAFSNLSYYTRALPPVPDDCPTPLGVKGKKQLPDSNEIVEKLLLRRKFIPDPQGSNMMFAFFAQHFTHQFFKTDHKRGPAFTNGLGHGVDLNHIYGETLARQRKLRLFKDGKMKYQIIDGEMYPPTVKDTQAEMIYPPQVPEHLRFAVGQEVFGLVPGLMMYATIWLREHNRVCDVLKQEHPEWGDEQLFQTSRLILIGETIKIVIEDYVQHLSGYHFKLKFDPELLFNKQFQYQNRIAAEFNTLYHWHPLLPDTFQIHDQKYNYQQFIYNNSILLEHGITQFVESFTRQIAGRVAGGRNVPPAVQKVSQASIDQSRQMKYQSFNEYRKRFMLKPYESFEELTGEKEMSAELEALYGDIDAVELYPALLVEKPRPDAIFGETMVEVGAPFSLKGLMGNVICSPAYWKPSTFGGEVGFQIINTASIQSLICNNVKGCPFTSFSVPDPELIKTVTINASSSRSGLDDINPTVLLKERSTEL

[2] = target: Prostaglandin G/H synthase 1 (Homo sapiens) (UniProt P23219)
Sequence of Prostaglandin G/H synthase 1 (Homo sapiens) (P23219 whole entry): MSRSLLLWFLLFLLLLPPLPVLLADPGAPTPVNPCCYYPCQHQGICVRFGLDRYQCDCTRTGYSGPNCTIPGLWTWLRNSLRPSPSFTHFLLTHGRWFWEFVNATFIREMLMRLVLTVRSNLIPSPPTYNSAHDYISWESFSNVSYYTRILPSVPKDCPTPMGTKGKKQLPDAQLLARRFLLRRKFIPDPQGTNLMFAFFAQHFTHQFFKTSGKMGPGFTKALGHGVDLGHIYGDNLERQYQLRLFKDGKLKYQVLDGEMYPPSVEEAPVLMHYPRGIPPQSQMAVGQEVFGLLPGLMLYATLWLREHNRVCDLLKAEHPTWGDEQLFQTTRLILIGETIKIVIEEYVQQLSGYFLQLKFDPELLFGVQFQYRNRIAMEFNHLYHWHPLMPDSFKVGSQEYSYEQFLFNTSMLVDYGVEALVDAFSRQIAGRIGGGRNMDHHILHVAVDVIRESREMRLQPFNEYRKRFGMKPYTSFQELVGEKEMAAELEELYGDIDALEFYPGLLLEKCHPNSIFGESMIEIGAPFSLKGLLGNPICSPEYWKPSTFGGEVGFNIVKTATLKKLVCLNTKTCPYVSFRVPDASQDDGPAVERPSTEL

[3] = Inhibition of potato 5-LOX assessed as decrease in leukotriene production using arachidonic acid as substrate by enzyme immunoassay; set-up: species or system Solanum tuberosum
Procedure, shortened: (§1)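 Potato 5-LOX assay in buffer with DMSO solvent control. Compounds were tested at final well concentrations of 10^-5 to 10^-8 M in duplicate. Reaction was started with arachidonic acid and the plate shaken 5 min. Chromogen was added to stop the reaction, followed by 30 min incubation and reading at 500 nm. Activity was compared with 100% initial-activity wells.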

Solanum tuberosum [4] = test: Inhibition of potato 5-LOX assessed as decrease in leukotriene production using arachidonic acid as substrate at 10 uM by enzyme immunoassay
Procedure, shortened: as §1

[5] = target: T2, Prostaglandin G/H synthase 1 (Ovis aries) (UniProt P05979); test: Inhibition of ovine COX-1 assessed as decrease in prostaglandin production using arachidonic acid as substrate at 1 uM incubated with enzyme for 10 mins prior to substrate challenge by enzyme immunoassay
T2 sequence (whole entry): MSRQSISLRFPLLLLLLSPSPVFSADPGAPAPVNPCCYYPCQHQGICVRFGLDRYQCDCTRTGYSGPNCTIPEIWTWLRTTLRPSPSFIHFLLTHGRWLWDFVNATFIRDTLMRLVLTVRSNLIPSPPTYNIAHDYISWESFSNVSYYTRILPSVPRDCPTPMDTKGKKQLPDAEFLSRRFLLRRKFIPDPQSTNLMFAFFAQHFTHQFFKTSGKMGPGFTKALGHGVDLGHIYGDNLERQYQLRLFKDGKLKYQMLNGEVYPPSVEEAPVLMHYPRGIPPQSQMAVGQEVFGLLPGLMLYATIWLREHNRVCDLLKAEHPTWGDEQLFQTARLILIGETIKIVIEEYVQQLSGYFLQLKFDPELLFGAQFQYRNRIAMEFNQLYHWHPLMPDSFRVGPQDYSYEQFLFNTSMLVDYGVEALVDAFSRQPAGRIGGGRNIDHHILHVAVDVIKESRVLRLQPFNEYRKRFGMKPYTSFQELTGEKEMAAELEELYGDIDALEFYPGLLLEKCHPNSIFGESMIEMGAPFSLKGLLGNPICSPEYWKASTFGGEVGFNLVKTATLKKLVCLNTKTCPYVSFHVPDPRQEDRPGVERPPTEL
Procedure, shortened: (§2)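 Ovine COX-1 EIA kit run in triplicate. Compounds were at 10^-5 to 10^-8 M. Enzyme and compound were incubated 10 min at 37 °C, then arachidonic acid was added for 2 min. The reaction was stopped with 1 M HCl and reduced with stannous chloride. Prostaglandins were quantified by AChE-tracer competitive EIA (18 h at room temperature, Ellman's reagent, read at 420 nm) against a 100% activity control.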

[6] = target: T2, Prostaglandin G/H synthase 1 (Ovis aries); test: Inhibition of ovine COX-1 assessed as decrease in prostaglandin production using arachidonic acid as substrate at 0.1 uM incubated with enzyme for 10 mins prior to substrate challenge by enzyme immunoassay
Procedure, shortened: as §2

Solanum tuberosum [7] = test: Inhibition of potato 5-LOX assessed as decrease in leukotriene production using arachidonic acid as substrate at 0.1 uM by enzyme immunoassay
Procedure, shortened: as §1

Solanum tuberosum [8] = test: Inhibition of potato 5-LOX assessed as decrease in leukotriene production using arachidonic acid as substrate at 10 nM by enzyme immunoassay
[9] = target: T2, Prostaglandin G/H synthase 1 (Ovis aries); test: Inhibition of ovine COX-1 assessed as decrease in prostaglandin production using arachidonic acid as substrate at 10 uM incubated with enzyme for 10 mins prior to substrate challenge by enzyme immunoassay
Procedure, shortened: as §2

[10] = target: T3, Prostaglandin G/H synthase 1 (Ovis aries, UniProt P05979); test: Inhibition of ovine COX-1 assessed as decrease in prostaglandin production using arachidonic acid as substrate incubated with enzyme for 10 mins prior to substrate challenge by enzyme immunoassay
T3 sequence (P05979 whole entry): T2 sequence (whole entry)
Procedure, shortened: as §2

Mus musculus [11] = test: Analgesic activity in Swiss albino mouse assessed as decrease in capsaicin-induced paw lickings at 5 mg/kg, ip administered 30 mins before capsaicin injection; assay type: functional; settings: route intraperitoneal
Procedure, shortened: (§3)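 Capsaicin […] was injected into the plantar surface of the right hind paw. Swiss albino mice (25–35 g, either sex, groups of 6) were pretreated i.p. 30 min beforehand; saline 0.5 mL was the control. Time spent licking and twitching was recorded over 10 min. Results are mean ± SEM (n = 6), analysed by one-way ANOVA with Tukey's test.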

[12] = target: Prostaglandin G/H synthase 1 (Homo sapiens) (UniProt P23219); test: Binding affinity to COX-1 (unknown origin) at 0.35 mM after 30 mins by [13C] NMR spectroscopy; settings: in the assay text read “[1H] NMR” for “[13C] NMR”
Procedure, shortened: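 Compound was 0.35 mM in DMSO-d6, with 12 (0.08 mM) COX-1 or COX-2 added. Samples were incubated at 37 °C and 1H NMR spectra were recorded every 30 min. D2O exchange was used to assign NH signals.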

Mus musculus [13] = test: Analgesic activity in Swiss albino mouse assessed as decrease in capsaicin-induced paw lickings at 10 mg/kg, ip administered 30 mins before capsaicin injection; assay type: functional, organism-based; set-up: dose 10 mg/kg
Procedure, shortened: as §3

Solanum tuberosum [14] = test: Inhibition of potato 5-LOX assessed as decrease in leukotriene production using arachidonic acid as substrate at 1 uM by enzyme immunoassay
Mus musculus [15] = test: Analgesic activity in Swiss albino mouse assessed as decrease in capsaicin-induced paw lickings at 25 mg/kg, ip administered 30 mins before capsaicin injection; assay type: functional; settings: route intraperitoneal
Procedure, shortened: as §3

Compound	Ka [1]	Ka [2]	IC50 [3]	inhibition (Solanum tuberosum [4])	inhibition [5]	inhibition [6]	inhibition (Solanum tuberosum [7])	inhibition (Solanum tuberosum [8])	inhibition [9]	IC50 [10]	Activity [12]	inhibition (Solanum tuberosum [14])	inhibition in vivo at 5 mg/kg (Mus musculus [11])	inhibition (Mus musculus [13])	inhibition in vivo at 25 mg/kg (Mus musculus [15])
CCCCC/C=C\C/C=C\C/C=C\C/C=C\CCCC(=O)O	0.18 ×10⁴ /M	0.39 ×10⁴ /M													
O=C1/C(=C/c2coc3ccccc3c2=O)c2ccccc2N1c1c(Cl)cccc1Cl				8.62%	75%	63%	20%		80.3%	4.7 nM		15.5%			
CC1=NN(c2cccc(Cl)c2)C(=O)/C1=C/c1coc2c([N+](=O)[O-])cc(F)cc2c1=O			7400 nM		18%	15%	22.4%	8.62%	27.9%	> 10000 nM		46.5%			
CC(C)c1ccc2occ(/C=C3/C(=O)N(c4c(Cl)cccc4Cl)c4ccccc43)c(=O)c2c1			20 nM		56%	47%	44.8%	30.1%	64.6%	650 nM		81%			
O=C1Nc2ccccc2/C1=C/c1coc2ccc(Br)cc2c1=O					30.4%	20%			40.5%	6750 nM		77.6%			
O=C(O)Cc1ccccc1Nc1c(Cl)cccc1Cl [DICLOFENAC]															68%

Now from value to compound, other results behind:

Ka [1]	Ka [2]	IC50 [3]	inhibition (Solanum tuberosum [4])	inhibition [5]	inhibition [6]	inhibition (Solanum tuberosum [7])	inhibition (Solanum tuberosum [8])	inhibition [9]	IC50 [10]	Activity [12]	inhibition (Solanum tuberosum [14])	Compound	inhibition in vivo at 5 mg/kg (Mus musculus [11])	inhibition (Mus musculus [13])	inhibition in vivo at 25 mg/kg (Mus musculus [15])
		10000 nM	50%	60%	44.4%	37%	25%	80.3%	630 nM			O=C1/C(=C/c2coc3ccc(Br)cc3c2=O)c2ccccc2N1c1c(Cl)cccc1Cl			
0.75 ×10⁴ /M	0.29 ×10⁴ /M		74.1%	43%	35%	22.4%		51.6%	1350 nM	Active		O=C1Nc2ccccc2/C1=C/c1coc2ccccc2c1=O	76%	Active	
0.22 ×10⁴ /M	0.93 ×10⁴ /M											CC(=O)Oc1ccccc1C(=O)O			
